Here are results for 5 compounds from ChEMBL document CHEMBL4665841, “Rapid Solid-Phase Construction of Serine Hydrolase Probes Results in Selective Activity-Based Probes for Acyl Protein Thioesterases-1/2” (J Med Chem, 2020).

The source made the active and inactive calls. The calls are words filed in the database; no cut-off is given here.

For assay [1], the target named is Acyl-protein thioesterase 1/2 (Mus musculus, UniProt P97823+Q9WTL7). Description: (§1) Inhibition of FP-Rh binding to APT-1/2 in mouse brain cytosolic fraction preincubated for 1 hr followed by FP-Rh addition and measured after 1 hr by SDS-PAGE analysis. In kind it is tissue-based. Summed up:
(§2)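 Apparent IC50 by competitive ABPP. Mouse brain cytosolic or membrane fraction (1 mg/mL) preincubated 1 h at RT with six inhibitor concentrations (1:3 serial dilution from top 30 μM or 370 nM; 100x DMSO stock), then FP-rhodamine 1 h. 12% SDS-PAGE, fluorescence at 532/568 nm. Band intensities normalized to uninhibited FP-Rh control (100%); IC50 fitted from dose-response curve.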

The target in assay [2] is T1, Acyl-protein thioesterase 1/2 (Mus musculus) (UniProt P97823+Q9WTL7). Description: Inhibition of FP-Rh binding to APT-1/2 in mouse brain membrane fraction preincubated for 1 hr followed by FP-Rh addition and measured after 1 hr by SDS-PAGE analysis. The format is cell membranes. The conditions noted are these: time 2.0 hrs. Summed up:
as §2

For assay [3], the target named is T2, Monoacylglycerol lipase ABHD6 (Mus musculus, UniProt Q8R2Y0).
T2 sequence (Q8R2Y0 whole entry): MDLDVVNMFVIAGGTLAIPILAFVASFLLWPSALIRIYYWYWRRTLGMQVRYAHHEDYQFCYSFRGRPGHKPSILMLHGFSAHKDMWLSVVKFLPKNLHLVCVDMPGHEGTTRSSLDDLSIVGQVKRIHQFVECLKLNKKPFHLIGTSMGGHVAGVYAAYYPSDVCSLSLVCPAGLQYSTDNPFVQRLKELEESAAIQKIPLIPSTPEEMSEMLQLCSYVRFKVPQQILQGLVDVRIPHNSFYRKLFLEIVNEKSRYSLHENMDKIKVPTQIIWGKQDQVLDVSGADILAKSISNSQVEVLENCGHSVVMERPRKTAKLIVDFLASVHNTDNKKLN
Kind of assay: Inhibition of FP-Rh binding to ABHD6 in mouse brain cytosolic fraction preincubated for 1 hr followed by FP-Rh addition and measured after 1 hr by SDS-PAGE analysis. The format is tissue-based. The method in brief:
as §2

For another assay, the species on record is Mus musculus. Kind of assay: Selectivity ratio of apparent IC50 for inhibition of FP-Rh binding to ABHD6 in mouse brain cytosolic fraction to apparent IC50 for inhibition of FP-Rh binding to APT-1/2 in mouse brain membrane fraction. In kind it is cell membranes. Summed up:
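Ratio of apparent IC50 values from competitive ABPP in mouse brain fractions (1 mg/mL). Each IC50 came from a 1 h inhibitor preincubation over six 1:3-diluted concentrations, then 1 h FP-rhodamine. 12% SDS-PAGE and in-gel fluorescence; band intensity normalized to uninhibited control, then fitted to a dose-response curve.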

Assay [4] deals with T1, Acyl-protein thioesterase 1/2 (Mus musculus). Description: Inhibition of APT-1/2 in mouse brain membrane fraction at 0.1 to 1 uM preincubated for 1 hr followed by TAMRA-alkyne addition and measured after 1 hr by SDS-PAGE analysis based click chemistry labelling method. The format is cell membranes. The conditions noted are these: dose microM 0.1-1, time 2.0 hrs. Summed up: (§3)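 Mouse brain cytosolic or membrane fraction (1 mg/mL; membrane pellet from 100,000 g spin, in 20 mM HEPES, 2 mM DTT, pH 7.2) incubated 1 h with probe added from 100x DMSO stock. CuAAC click with TAMRA-alkyne, THPTA, sodium ascorbate and CuSO4 for 1 h at room temperature; boiled in sample buffer, 12% SDS-PAGE, in-gel fluorescence.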

Assay [5] shares this target. Kind of assay: Inhibition of APT-1/2 in mouse brain cytosolic fraction at 0.1 to 1 uM preincubated for 1 hr followed by TAMRA-alkyne addition and measured after 1 hr by SDS-PAGE analysis based click chemistry labelling method. In kind it is tissue-based. The following applies: dose microM 0.1-1, time 2.0 hrs. The method in brief:
as §3

For assay [6] the target is unchanged. Description: Inhibition of APT-1/2 in mouse brain membrane fraction at 1 uM preincubated for 1 hr followed by TAMRA-Lys(biotin)-NH-propyne addition and measured after 1 hr click chemistry labelling based Western blot analysis. The format is cell membranes. The conditions noted are these: time 2.0 hrs. The method in brief:
(§4)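 Cytosolic or membrane mouse brain fraction (1 mg/mL) treated 1 h with 1 μM probe (100x DMSO stock) or DMSO. Click with TAMRA-Lys(biotin)-NHpropyne tag, THPTA, CuSO4, ascorbate, 1 h RT. Two cold-acetone precipitations, redissolved in PBS/2% SDS, diluted to 0.4% SDS, streptavidin pull-down 1 h at 25 °C. Gel fluorescence scanned, then blotted with anti-APT-1 or anti-APT-2 (0.5 μg/mL) overnight, HRP anti-rabbit, chemiluminescence.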
For orientation: Immunoblotting shows a protein as a band on a membrane.

Assay [7] has the same target. Kind of assay: Inhibition of APT-1/2 in mouse brain cytosolic fraction at 1 uM preincubated for 1 hr followed by TAMRA-Lys(biotin)-NH-propyne addition and measured after 1 hr click chemistry labelling based Western blot analysis. The conditions noted are these: time 2.0 hrs. The format is tissue-based. The method in brief: as §4
Assay [8] deals with Acyl-protein thioesterase 1/2 (Homo sapiens) (UniProt O75608+O95372). Kind of assay: Inhibition of FP-Rh binding to APT-1/2 in human A-431 cells at 1 uM preincubated for 2 hrs followed by compound washout and subsequent FP-Rh addition and measured after 1 hr by SDS-PAGE analysis.
Sequence of Acyl-protein thioesterase 1/2 (Homo sapiens) (O75608 whole entry, looked up): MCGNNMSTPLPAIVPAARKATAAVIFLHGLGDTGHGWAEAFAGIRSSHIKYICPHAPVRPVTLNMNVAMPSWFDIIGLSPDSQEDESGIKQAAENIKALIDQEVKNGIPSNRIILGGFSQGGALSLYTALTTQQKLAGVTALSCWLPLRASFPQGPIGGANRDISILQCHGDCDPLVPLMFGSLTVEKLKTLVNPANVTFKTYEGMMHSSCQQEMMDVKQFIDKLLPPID
Sequence of Acyl-protein thioesterase 1/2 (Homo sapiens) (O95372 whole entry, looked up): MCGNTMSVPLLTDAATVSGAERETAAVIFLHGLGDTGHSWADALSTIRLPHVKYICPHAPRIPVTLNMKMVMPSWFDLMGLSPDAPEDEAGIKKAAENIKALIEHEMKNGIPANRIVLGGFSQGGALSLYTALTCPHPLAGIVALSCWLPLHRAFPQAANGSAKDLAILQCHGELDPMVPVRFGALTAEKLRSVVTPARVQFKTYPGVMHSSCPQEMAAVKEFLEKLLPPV
Assay [9] addresses T1, Acyl-protein thioesterase 1/2 (Mus musculus). Described as §1. In kind it is tissue-based. The following applies: time 2.0 hrs. Summed up:
as §2

T1 sequence (P97823 whole entry, looked up): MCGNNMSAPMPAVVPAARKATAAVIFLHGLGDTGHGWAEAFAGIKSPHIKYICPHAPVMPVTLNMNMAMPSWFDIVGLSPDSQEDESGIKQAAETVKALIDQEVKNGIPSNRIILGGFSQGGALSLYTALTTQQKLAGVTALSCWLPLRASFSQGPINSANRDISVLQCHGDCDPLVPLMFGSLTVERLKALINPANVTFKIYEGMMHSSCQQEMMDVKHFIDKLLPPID
T1 sequence (Q9WTL7 whole entry, looked up): as the sequence (O95372 whole entry, looked up) above, with A154N, S193T counted along it

Turning to `[N-]=[N+]=NCCCC[C@H](NC(=O)CCCCCNC(=O)[C@H](Cc1ccccc1)NC(=O)C1CCN(C(=O)n2ccnn2)CC1)C(N)=O`, the “IC50(app)” value in [1] is 0.46 µM. For the same compound, in [2], the inhibition entry is “Active”. The compound further showed an IC50 in [3] of over 30 µM. Moreover, the Ratio IC50 in the assay listed under Mus musculus is over 65.
For the compound `[N-]=[N+]=NCCCC[C@H](NC(=O)CCCCCNC(=O)c1ccc(CN2CCN(C(=O)n3ccnn3)CC2)cc1)C(N)=O`, in [1], the “IC50(app)” value came to 0.0279 µM. Moreover, the inhibition entry in [2], in assay [4], in assay [5], in assay [6], in [7] and in assay [8] was “Active” each time. In [3], this compound had a half-inhibitory concentration (IC50) of 7.4 µM. Besides, in the assay filed under Mus musculus, the Ratio IC50 turned out to be 250.
On to `[N-]=[N+]=NCCCC[C@H](NC(=O)CCCCCNC(=O)CN(Cc1ccccc1)C(=O)C1CCN(C(=O)ON2C(=O)CCC2=O)CC1)C(N)=O`, for which the inhibition result in assay [9] and in assay [2] was “Active” throughout.
Turning to `[N-]=[N+]=NCCCC[C@H](NC(=O)CCCCCNC(=O)c1ccc(CN2CCN(C(=O)ON3C(=O)CCC3=O)CC2)cc1)C(N)=O`, the inhibition result in [9] and in assay [2] was “Active” in each case.
As for `[N-]=[N+]=NCCCC[C@H](NC(=O)CCCCCNC(=O)CN(Cc1ccccc1)C(=O)C1CCN(C(=O)n2ccnn2)CC1)C(N)=O`, in assay [1], the “IC50(app)” value amounted to 0.0118 µM. The inhibition entry in [2], in [4], in assay [5], in assay [6], in assay [7] and in [8] was “Active” in each case. In addition, the concentration for half-maximal inhibition (IC50) in assay [3] was over 30 µM. Besides, the Ratio IC50 in the assay listed under Mus musculus is over 2500.

What is called IC50 is the point on the concentration scale where inhibition reaches its midpoint. Higher therefore signals a need for much substance.
